BaF3 parental: parental Ba/F3 cell viability inhibition, counter-screen for JAK2V617F inhibitor project, murine pro-B, CellTiter-Glo luminescence | CellTiter-Glo ATP luminescence | inhibition, % at 5.6 µM | 220,000 tested, 1.1% active | AID 1486, 2009;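 active = inhibition above a per-campaign cutoff, the mean inhibition of all tested compounds plus 3 SD, cut at about 27% in these data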;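 note: 0% = DMSO wells and 100% = JAK Inhibitor I control wells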
bCat nuc transl: modulators of beta-catenin nuclear translocation, primary screen, imaging, HeLa cells, immunofluorescence, high-content. AID 1665, 2009. nuclear translocation activity, % at 5 µM. 190,000 tested, 0.3% active;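 active = nuclear translocation activity above 50% at 5 µM, with a well cell count of 50 or more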;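 note: per-cell ratio of nuclear to cytoplasmic median beta-catenin stain intensity; plate controls were DMSO negative control for no effect and GSK-3 inhibitor IX positive control for full effect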
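test system = HeLa cells, endogenous beta-catenin | dosing = single 5 µM dose plus 0.02–20 µM confirmation series | times = compound treatment 24 h, 37°C, 5% CO2 | technique = beta-catenin immunofluorescence imaging with DAPI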
MT stabilizer: microtubule stabilizers in HeLa cells, primary screen, imaging, high-content imaging; % tubulin-high responders, % at 10 µM; 200,000 tested, 0.83% active; HeLa tubulin immunostaining HCS, 24 h; share of cells brighter than vehicle mean+2SD; AID 2205, 2009;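 active = plate Z-score above 3 for both tubulin-high and condensed-nucleus cell shares, with cell loss under 80%, at 10 µM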;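 note: anti alpha tubulin signal scored within the nucleus-defined area of each cell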
APP 5UTR inh: inhibitors of APP translation via 5'UTR reporter, primary screen, APP 5'UTR luciferase, SH-SY5Y cells. SH-SY5Y APP 5'UTR-luciferase reporter, luminescence. AID 1285, 2008. 190,000 tested, 0.82% active. inhibition, % at 2 µM;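 active = inhibition above a set limit, derived from the sample mean plus 3 SD, cut at about 45% in these data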
Ba/F3 V617F tox: reduced viability of JAK2V617F-dependent Ba/F3 cells, primary screen, JAK2V617F inhibitor project, cell-based, Ba/F3 EpoR-JAK2V617F, luminescence. ATP luminescence. inhibition, % at 5.6 µM. 220,000 tested, 1.1% active. AID 1446, 2008;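 active = inhibition above the campaign mean plus 3 SD over all tested compounds, cut at about 24% in these data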;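 note: cytokine-independent growth of Ba/F3 cells driven by EpoR plus mutant JAK2; 0% = DMSO-treated cells and 100% = JAK inhibitor I control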
IEC-6 cytotox: cytotoxicity in IEC-6 intestinal epithelial cells, primary screen, cytotoxicity control for KLF5 inhibitor project, cell-based, luminescence; 290,000 tested, 0.78% active; AID 1825, 2009; inhibition, % at 5 µM; IEC-6 cytotoxicity, luminescence viability; in the data active = inhibition above about 22%;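 note: 0% = plate median of test compound wells and 100% = cytotoxic reference compound wells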
* marks the source's active call; other numbers are inactive results; / = not tested or not shown. Sampled rows, rich in hits. Any-hit rate of the full collection: about 2.2%.

SMILES | BaF3 parental | bCat nuc transl | MT stabilizer | APP 5UTR inh | Ba/F3 V617F tox | IEC-6 cytotox
C=CC[n+]1c(-c2ccc(C)cc2)csc1Nc1ccc(NC(C)=O)cc1 | 5 | 3 | 3 | 50* | -1 | -1
N=c1c2c(n(Cc3ccc(Cl)c(Cl)c3)c3c1CCC3)CCCC2 | 76* | 4 | 5 | 12 | 88* | -1
CN1CCc2ccc(NC(=O)c3ccc(C(F)(F)F)cc3)cc2C1 | / | / | / | / | / | -10
CC(NC(=O)c1cc2cc(F)ccc2[nH]1)c1ccccc1 (centres undefined) | / | / | / | / | / | 4
Cc1nn(-c2cccc(C(F)(F)F)c2)c(Cl)c1/C=N/Nc1cccc(C(=O)O)c1 | 4 | 0 | 1 | -159 | -3 | 4
CC(=O)NC(CC(=O)NNC(=O)c1cc2ccccc2cc1O)c1ccccc1 (centres undefined) | / | / | / | / | / | 2
N#C/C(N)=C(/C#N)N=Cc1cccc(Cl)c1 | -5 | -1 | / | / | -3 | 1
Cc1ccc(SCCN2CCC(O)CCC2=O)cc1 (centres undefined) | / | / | / | / | / | -2
CCCC1=Nc2cc(C(=O)NCCCOC(C)C)ccc2Sc2ccccc21 | 11 | 72* | 22* | 2 | 7 | 5
O=C(NCc1cccc(C(F)(F)F)c1)C1CC(c2c(Cl)cccc2Cl)=NO1 (centres undefined) | 14 | 44 | 37* | -1 | 7 | 14
CN1c2ccccc2C(C)(C)C12C=Cc1cc(O)ccc1O2 (centres undefined) | 63* | 4 | 13 | 4 | 72* | 11
Cc1ccc(C(=O)OCN2C(=O)c3ccccc3C2=O)c(O)c1 | / | / | / | / | / | -2
COc1c(Cl)cc(Cl)cc1/C=N/NC(=O)c1nnn(-c2nonc2N)c1CN1CCC(C)CC1 | / | / | / | / | / | -2
Cc1ccc(C)c(C(=O)COC(=O)Cn2c(C)csc2=O)c1 | / | / | / | / | / | -2
C=CCn1cccc(/C=C/C(=O)c2ccc(C(C)(C)C)cc2)c1=S | 46* | 3 | 1 | 14 | 10 | 0
Cc1ccc(-n2ncc3c(NCc4ccco4)ncnc32)cc1C | -1 | 0 | 9.4* | -129 | -4 | 3
COc1ccc(NC(=O)CCN2CCN(c3ccccc3F)CC2)c(OC)c1 | / | / | / | / | / | -1
Nc1ccccc1-c1nc2ccccc2[nH]c1=O | / | / | / | / | / | 5
C/C(Cl)=C\Cn1c(O)c(N=NC(N)=S)c2cc(Br)ccc21 | 4 | 0 | 3 | 31 | 4 | 30*
COC(=O)c1ccccc1NC(=O)c1cccc(COc2ccccc2Cl)c1 | 3 | 123* | 46* | -87 | -2 | 1
CCCCN1C(=O)/C(=C/C=C2\Oc3ccccc3N2CC)SC1=S | 8 | 5 | 16 | -1 | 0 | 1
CC(Oc1cccc2c1OC(C)(C)C2)C(=O)O (centres undefined) | 0 | 1 | 3 | 67* | 0 | 0
Cc1ccnc(NC(=O)CCC(=O)N(CC(=O)NCc2ccc(F)cc2)Cc2ccccc2)c1 | / | / | / | / | / | -6
O=C(CN(Cc1ccccc1)C(=O)CNS(=O)(=O)c1ccc(F)cc1)NCc1ccco1 | / | / | / | / | / | 0
COc1ccccc1NC(=O)c1cc([N+](=O)[O-])ccc1N1CCOCC1 | / | / | / | / | / | -3
SMILES | BaF3 parental | bCat nuc transl | MT stabilizer | APP 5UTR inh | Ba/F3 V617F tox | IEC-6 cytotox
O=C(N/C(=C/c1ccc(Cl)cc1)c1nc2ccccc2[nH]1)c1ccco1 | 4 | 1 | 3 | 9 | -3 | -1
CCc1cc2c(=O)c(-c3ccc4c(c3)OCCO4)c(C)oc2cc1OS(C)(=O)=O | 6 | 2 | 11* | -11 | 1 | -1
COc1ccc(-c2noc(N3CCCC(C(=O)Nc4ccc(C(C)=O)cc4)C3)n2)cc1 (centres undefined) | / | / | / | / | / | 6
O=S(=O)(c1ccc(F)c(F)c1)N1CCN(CCc2ccccc2)CC1 | / | / | / | / | / | 3
COc1ccccc1N1CCN(C(=O)c2ccc(S(=O)(=O)N3CCCCCC3)cc2)CC1 | 94* | / | 3 | -26 | 2 | -1
CCOc1ccc(S(=O)(=O)NCc2ccncc2)cc1 | 61* | 2 | 2 | 13 | 65* | 20
O=C(Nc1ccc(Cl)cc1)Nc1ccc(N2CCCC2)c(S(=O)(=O)Nc2ccccc2Cl)c1 | 37* | 0 | 9 | 4 | 53* | 4
C/C(=N/NC(=O)c1cccs1)c1c(C)[nH]n(-c2nc3ccccc3s2)c1=O | 49* | 0 | 6 | -87 | 48* | 42*
Cc1oc2c(CN3CCOCC3)c(O)ccc2c(=O)c1-c1ccc(Cl)cc1 | 48* | -3 | / | / | 41* | 5
O=C(CN1CCCC1)Nc1ccc(F)c(Cl)c1 | / | / | / | / | / | 3
CCN(C(=S)NCCOC)c1cccc2ccccc12 | 27* | 3 | 5 | 1 | 32* | 2
CSc1nc2ccccc2n1Cc1c(Cl)cccc1Cl | 30* | -6 | 3 | -13 | 20 | -3
CNc1ccc(Br)cc(C(=O)/C=C/c2cccc(OC)c2OC)c1=O | 2 | -1 | 4 | -26 | -2 | -2
CC1(C)COC(/C=C/c2cccc([N+](=O)[O-])c2)=N1 | -2 | 8 | 24* | 8 | 5 | 7
COc1cc(C(=O)Nc2ccc(NC(=O)c3ccccc3)nc2)cc(OC)c1OC | / | / | / | / | / | 4
CCOP(=O)(/C(C#N)=C(\C)O)c1ccccc1 (centres undefined) | 81* | -2 | 1 | -8 | 7 | 1
COc1ccc(-c2cc(C(F)F)n3ncc(C(=O)N4CCc5ccccc54)c3n2)cc1 | 5 | 6 | 26* | 87* | -1 | 0
Cc1ccc(C)c(NC(=O)CN(C)C(=O)CSC(C)C(=O)Nc2cc(C)on2)c1 (centres undefined) | / | / | / | / | / | 4
COc1ccc(-n2c(-c3ccc(Br)cc3)c[n+]3c2SC(C)C3)cc1 (centres undefined) | 67* | -4 | 2 | -37 | 76* | 5
CCN(CC)CCN1C(=O)c2cccc3cc(N)cc(c23)C1=O | 70* | 1 | / | / | 82* | 13
Cc1cc(N2CCCCC2)nc(NCc2ccccc2)n1 | 8 | 2 | 17* | 6 | 7 | 21
C=CCOc1ccc(C2C(C#N)=C(N)N(Nc3ccccc3)C3=C2C(=O)CC(C)(C)C3)cc1OC (centres undefined) | 0 | 2 | 32* | -5 | 2 | -4
COc1ccc(NC(=O)Cn2nnc(C(=O)NCc3ccc4c(c3)OCO4)c2N)cc1 | 2 | 0 | 1 | 10 | -2 | -18

Screens: PubChem BioAssay, several laboratories
